According to ChEMBL document CHEMBL2413013, “Triplex-forming ability of oligonucleotides containing 1-aryl-1,2,3-triazole nucleobases linked via a two atom-length spacer” (Bioorg Med Chem, 2013):

How the values were obtained:
[1] = Binding affinity to hairpin double stranded DNA AT base pair in sodium cacodylate buffer at pH 6.8 assessed as triplex-forming ability measuring melting temperature after by UV melting experiment
How it was run: (§1)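 TFO and hairpin dsDNA target, each strand at 1.89 μM final, in 10 mM sodium cacodylate (pH 6.8) with 100 mM KCl and 50 mM MgCl₂. Annealed in boiling water, then cooled slowly to 5 °C. Melting was followed at 260 nm from 5 to 90 °C at 0.5 °C/min. Tm was taken by the two-point average method, mean of three independent runs.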

[2] = Binding affinity to hairpin double stranded DNA GC base pair in sodium cacodylate buffer at pH 6.8 assessed as triplex-forming ability measuring melting temperature after by UV melting experiment; how it was run: as §1
[3] = Binding affinity to hairpin double stranded DNA CG base pair in sodium cacodylate buffer at pH 6.8 assessed as triplex-forming ability measuring melting temperature after by UV melting experiment; how it was run: as §1
[4] = Binding affinity to hairpin double stranded DNA TA base pair in sodium cacodylate buffer at pH 6.8 assessed as triplex-forming ability measuring melting temperature after by UV melting experiment; how it was run: as §1

Structure (SMILES): Cc1cn([C@H]2C[C@H](O[PH](OCCC#N)(OC[C@H]3O[C@@H](n4cc(C)c(=O)[nH]c4=O)C[C@@H]3O[PH](OCCC#N)(OC[C@H]3O[C@@H](n4cc(C)c(=O)[nH]c4=O)C[C@@H]3O[PH](OCCC#N)(OC[C@H]3O[C@@H](n4cc(C)c(=O)[nH]c4=O)C[C@@H]3O[PH](OCCC#N)(OC[C@H]3O[C@@H](n4cc(C)c(=O)[nH]c4=O)C[C@@H]3O[PH](OCCC#N)(OC(C)[C@H]3O[C@@H](n4ccc(N)nc4=O)C[C@@H]3O[PH](OCCC#N)(OC[C@H]3O[C@@H](n4cc(C)c(=O)[nH]c4=O)C[C@@H]3O[PH](OCCC#N)(OC[C@H]3O[C@@H](CCc4cn(-c5cccc(C(N)=O)c5)nn4)C[C@@H]3OP(=O)(O)OC[C@H]3O[C@@H](n4cc(C)c(=O)[nH]c4=O)C[C@@H]3O[PH](OCCC#N)(OC(C)[C@H]3O[C@@H](n4ccc(N)nc4=O)C[C@@H]3O[PH](OCCC#N)(OC[C@H]3O[C@@H](n4cc(C)c(=O)[nH]c4=O)C[C@@H]3O[PH](OCCC#N)(OC(C)[C@H]3O[C@@H](n4ccc(N)nc4=O)C[C@@H]3O[PH](OCCC#N)(OC[C@H]3O[C@@H](n4cc(C)c(=O)[nH]c4=O)C[C@@H]3O[PH](OCCC#N)(OC(C)[C@H]3O[C@@H](n4ccc(N)nc4=O)C[C@@H]3O[PH](OCCC#N)(OC[C@H]3O[C@@H](n4cc(C)c(=O)[nH]c4=O)C[C@@H]3O)N(C(C)C)C(C)C)N(C(C)C)C(C)C)N(C(C)C)C(C)C)N(C(C)C)C(C)C)N(C(C)C)C(C)C)N(C(C)C)C(C)C)N(C(C)C)C(C)C)N(C(C)C)C(C)C)N(C(C)C)C(C)C)N(C(C)C)C(C)C)N(C(C)C)C(C)C)N(C(C)C)C(C)C)N(C(C)C)C(C)C)[C@@H](CO)O2)c(=O)[nH]c1=O (stereo not given in full)
- Tm [1]: 22 °C
- Tm [2]: 22 °C
- Tm [3]: 25 °C
- Tm [4]: 25 °C

Structure (SMILES): Cc1cn([C@H]2C[C@H](O[PH](OCCC#N)(OC[C@H]3O[C@@H](n4cc(C)c(=O)[nH]c4=O)C[C@@H]3O[PH](OCCC#N)(OC[C@H]3O[C@@H](n4cc(C)c(=O)[nH]c4=O)C[C@@H]3O[PH](OCCC#N)(OC[C@H]3O[C@@H](n4cc(C)c(=O)[nH]c4=O)C[C@@H]3O[PH](OCCC#N)(OC[C@H]3O[C@@H](n4cc(C)c(=O)[nH]c4=O)C[C@@H]3O[PH](OCCC#N)(OC(C)[C@H]3O[C@@H](n4ccc(N)nc4=O)C[C@@H]3O[PH](OCCC#N)(OC[C@H]3O[C@@H](n4cc(C)c(=O)[nH]c4=O)C[C@@H]3O[PH](OCCC#N)(OC[C@H]3O[C@@H](CCc4cn(-c5ccccc5C(N)=O)nn4)C[C@@H]3OP(=O)(O)OC[C@H]3O[C@@H](n4cc(C)c(=O)[nH]c4=O)C[C@@H]3O[PH](OCCC#N)(OC(C)[C@H]3O[C@@H](n4ccc(N)nc4=O)C[C@@H]3O[PH](OCCC#N)(OC[C@H]3O[C@@H](n4cc(C)c(=O)[nH]c4=O)C[C@@H]3O[PH](OCCC#N)(OC(C)[C@H]3O[C@@H](n4ccc(N)nc4=O)C[C@@H]3O[PH](OCCC#N)(OC[C@H]3O[C@@H](n4cc(C)c(=O)[nH]c4=O)C[C@@H]3O[PH](OCCC#N)(OC(C)[C@H]3O[C@@H](n4ccc(N)nc4=O)C[C@@H]3O[PH](OCCC#N)(OC[C@H]3O[C@@H](n4cc(C)c(=O)[nH]c4=O)C[C@@H]3O)N(C(C)C)C(C)C)N(C(C)C)C(C)C)N(C(C)C)C(C)C)N(C(C)C)C(C)C)N(C(C)C)C(C)C)N(C(C)C)C(C)C)N(C(C)C)C(C)C)N(C(C)C)C(C)C)N(C(C)C)C(C)C)N(C(C)C)C(C)C)N(C(C)C)C(C)C)N(C(C)C)C(C)C)N(C(C)C)C(C)C)[C@@H](CO)O2)c(=O)[nH]c1=O (stereo not given in full)
- Tm [1]: 16 °C
- Tm [2]: 19 °C
- Tm [3]: 20 °C
- Tm [4]: 18 °C

Structure (SMILES): CC(=O)N1CCCc2ccc(-n3cc(CC[C@H]4C[C@H](OP(=O)(O)OC[C@H]5O[C@@H](n6cc(C)c(=O)[nH]c6=O)C[C@@H]5O[PH](OCCC#N)(OC(C)[C@H]5O[C@@H](n6ccc(N)nc6=O)C[C@@H]5O[PH](OCCC#N)(OC[C@H]5O[C@@H](n6cc(C)c(=O)[nH]c6=O)C[C@@H]5O[PH](OCCC#N)(OC(C)[C@H]5O[C@@H](n6ccc(N)nc6=O)C[C@@H]5O[PH](OCCC#N)(OC[C@H]5O[C@@H](n6cc(C)c(=O)[nH]c6=O)C[C@@H]5O[PH](OCCC#N)(OC(C)[C@H]5O[C@@H](n6ccc(N)nc6=O)C[C@@H]5O[PH](OCCC#N)(OC[C@H]5O[C@@H](n6cc(C)c(=O)[nH]c6=O)C[C@@H]5O)N(C(C)C)C(C)C)N(C(C)C)C(C)C)N(C(C)C)C(C)C)N(C(C)C)C(C)C)N(C(C)C)C(C)C)N(C(C)C)C(C)C)[C@@H](CO[PH](OCCC#N)(O[C@H]5C[C@H](n6cc(C)c(=O)[nH]c6=O)O[C@@H]5CO[PH](OCCC#N)(O[C@H]5C[C@H](n6ccc(N)nc6=O)O[C@@H]5C(C)O[PH](OCCC#N)(O[C@H]5C[C@H](n6cc(C)c(=O)[nH]c6=O)O[C@@H]5CO[PH](OCCC#N)(O[C@H]5C[C@H](n6cc(C)c(=O)[nH]c6=O)O[C@@H]5CO[PH](OCCC#N)(O[C@H]5C[C@H](n6cc(C)c(=O)[nH]c6=O)O[C@@H]5CO[PH](OCCC#N)(O[C@H]5C[C@H](n6cc(C)c(=O)[nH]c6=O)O[C@@H]5CO[PH](OCCC#N)(O[C@H]5C[C@H](n6cc(C)c(=O)[nH]c6=O)O[C@@H]5CO)N(C(C)C)C(C)C)N(C(C)C)C(C)C)N(C(C)C)C(C)C)N(C(C)C)C(C)C)N(C(C)C)C(C)C)N(C(C)C)C(C)C)N(C(C)C)C(C)C)O4)nn3)cc21 (stereo not given in full)
- Tm [1]: 21 °C
- Tm [2]: 21 °C
- Tm [3]: 26 °C
- Tm [4]: 27 °C

Structure (SMILES): Cc1cn([C@H]2C[C@H](O[PH](OCCC#N)(OC[C@H]3O[C@@H](n4cc(C)c(=O)[nH]c4=O)C[C@@H]3O[PH](OCCC#N)(OC[C@H]3O[C@@H](n4cc(C)c(=O)[nH]c4=O)C[C@@H]3O[PH](OCCC#N)(OC[C@H]3O[C@@H](n4cc(C)c(=O)[nH]c4=O)C[C@@H]3O[PH](OCCC#N)(OC[C@H]3O[C@@H](n4cc(C)c(=O)[nH]c4=O)C[C@@H]3O[PH](OCCC#N)(OC(C)[C@H]3O[C@@H](n4ccc(N)nc4=O)C[C@@H]3O[PH](OCCC#N)(OC[C@H]3O[C@@H](n4cc(C)c(=O)[nH]c4=O)C[C@@H]3O[PH](OCCC#N)(OC[C@H]3O[C@@H](CCc4cn(-c5ccccc5O)nn4)C[C@@H]3OP(=O)(O)OC[C@H]3O[C@@H](n4cc(C)c(=O)[nH]c4=O)C[C@@H]3O[PH](OCCC#N)(OC(C)[C@H]3O[C@@H](n4ccc(N)nc4=O)C[C@@H]3O[PH](OCCC#N)(OC[C@H]3O[C@@H](n4cc(C)c(=O)[nH]c4=O)C[C@@H]3O[PH](OCCC#N)(OC(C)[C@H]3O[C@@H](n4ccc(N)nc4=O)C[C@@H]3O[PH](OCCC#N)(OC[C@H]3O[C@@H](n4cc(C)c(=O)[nH]c4=O)C[C@@H]3O[PH](OCCC#N)(OC(C)[C@H]3O[C@@H](n4ccc(N)nc4=O)C[C@@H]3O[PH](OCCC#N)(OC[C@H]3O[C@@H](n4cc(C)c(=O)[nH]c4=O)C[C@@H]3O)N(C(C)C)C(C)C)N(C(C)C)C(C)C)N(C(C)C)C(C)C)N(C(C)C)C(C)C)N(C(C)C)C(C)C)N(C(C)C)C(C)C)N(C(C)C)C(C)C)N(C(C)C)C(C)C)N(C(C)C)C(C)C)N(C(C)C)C(C)C)N(C(C)C)C(C)C)N(C(C)C)C(C)C)N(C(C)C)C(C)C)[C@@H](CO)O2)c(=O)[nH]c1=O (stereo not given in full)
- Tm [1]: 20 °C
- Tm [2]: 19 °C
- Tm [3]: 22 °C
- Tm [4]: 18 °C

Structure (SMILES): CC1=CN([C@H]2C[C@H](O[PH](OCCC#N)(OC(C)[C@H]3O[C@@H](n4ccc(N)nc4=O)C[C@@H]3O[PH](OCCC#N)(OC[C@H]3O[C@@H](n4cc(C)c(=O)[nH]c4=O)C[C@@H]3O[PH](OCCC#N)(OC[C@H]3O[C@@H](OCc4cn(-c5ccccc5O)nn4)C[C@@H]3OP(=O)(O)OC[C@H]3O[C@@H](n4cc(C)c(=O)[nH]c4=O)C[C@@H]3O[PH](OCCC#N)(OC(C)[C@H]3O[C@@H](n4ccc(N)nc4=O)C[C@@H]3O[PH](OCCC#N)(OC[C@H]3O[C@@H](n4cc(C)c(=O)[nH]c4=O)C[C@@H]3O[PH](OCCC#N)(OC(C)[C@H]3O[C@@H](n4ccc(N)nc4=O)C[C@@H]3O[PH](OCCC#N)(OC[C@H]3O[C@@H](n4cc(C)c(=O)[nH]c4=O)C[C@@H]3O[PH](OCCC#N)(OC(C)[C@H]3O[C@@H](n4ccc(N)nc4=O)C[C@@H]3O[PH](OCCC#N)(OC[C@H]3O[C@@H](n4cc(C)c(=O)[nH]c4=O)C[C@@H]3O)N(C(C)C)C(C)C)N(C(C)C)C(C)C)N(C(C)C)C(C)C)N(C(C)C)C(C)C)N(C(C)C)C(C)C)N(C(C)C)C(C)C)N(C(C)C)C(C)C)N(C(C)C)C(C)C)N(C(C)C)C(C)C)[C@@H](CO[PH](OCCC#N)(O[C@H]3C[C@H](n4cc(C)c(=O)[nH]c4=O)O[C@@H]3CO[PH](OCCC#N)(O[C@H]3C[C@H](n4cc(C)c(=O)[nH]c4=O)O[C@@H]3CO[PH](OCCC#N)(O[C@H]3C[C@H](n4cc(C)c(=O)[nH]c4=O)O[C@@H]3CO[PH](OCCC#N)(O[C@H]3C[C@H](n4cc(C)c(=O)[nH]c4=O)O[C@@H]3CO)N(C(C)C)C(C)C)N(C(C)C)C(C)C)N(C(C)C)C(C)C)N(C(C)C)C(C)C)O2)C(O)NC1=O (stereo not given in full)
- Tm [1]: 20 °C
- Tm [2]: 20 °C
- Tm [3]: 23 °C
- Tm [4]: 20 °C
